Compound activity from PubChem.
The full list was thinned out, with hits kept by preference.
UPR XBP1 act = activators of adaptive arm of unfolded protein response (XBP1); 330,000 tested, 0.33% active; activation, % at 20 µM; CHO-XBP1 luciferase reporter, IRE1-XBP1 UPR activation, luminescence; percent of tunicamycin response, DMSO as zero; AID 463104;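 active = versus positive control, 20 µM dose yields 30% or more activation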;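 also: 100% = tunicamycin at 10 µg/mL and 0% = DMSO only wells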
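Material: CHO-XBP1 cells stably carrying IRE1-XBP1-driven luciferase reporter | Medium: F12 with 10% serum | Compound dosing: 20 µM single concentration, DMSO 1% | Incubation: Overnight seeding at 37 °C, 6 h compound treatment at 37 °C | Detection: Steady-Glo luminescence read | Read-out basis: % activation of reporter signal versus tunicamycin and DMSO controls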
CHOP inh = CHOP inhibition in unfolded protein response; CHO-K1 CHOP-promoter luciferase, tunicamycin-induced, 15-18 h; inhibition, % at 10 µM; 220,000 tested, 3.8% active; AID 2732;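 active = compounds that reduced the stress-induced luciferase reporter signal by more than about 70% of percent inhibition, limit read from the data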;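 also: 0% = tunicamycin plus vehicle and 100% = wells without tunicamycin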
Beta2AR agonist = activates human beta-2 adrenergic receptor causing internalization; response, % (test concentration not listed); AID 504454; Am2.2-beta2AR cells, FAP receptor internalization, flow cytometry; P07550; 340,000 tested, 0.43% active;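 active = response above a set limit, near 3 SD of response in nonfluorescent compounds, cut at about 42% in these data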
CHOP UPR activ = apoptotic UPR (CHOP) activation. activation, % at 10 µM. AID 449763. CHO-CHOP luciferase reporter, luminescence; percent of tunicamycin response over DMSO baseline. 330,000 tested, 0.34% active;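 active = at 10 µM dose, activation of 40% or more, normalized to positive control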;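 also: 100% = tunicamycin at 10 µg/mL and 0% = DMSO alone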
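Dosing – one dose, 10 µM in 0.5% DMSO · System – CHO-CHOP cells, stable luciferase reporter of PERK-eIF2a-CHOP signalling · Input – 500 cells/well · Control set – tunicamycin 10 µg/mL final as positive, DMSO-only wells as negative · Timing – 6 h compound treatment, 37 °C · Measure – % activation vs tunicamycin · Technique – luminescence read with Steady-Glo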
VLA-4 inh = inhibition in a human VLA-4 binding assay | P13612 | VLA-4 expressing cells, ligand binding flow cytometry | inhibition, % (about 7 µM as worked out from the volumes in the protocol) | 330,000 tested, 0.2% active | AID 2557; in the data active = inhibition above about 50%
Target sequence (P13612 whole entry, looked up): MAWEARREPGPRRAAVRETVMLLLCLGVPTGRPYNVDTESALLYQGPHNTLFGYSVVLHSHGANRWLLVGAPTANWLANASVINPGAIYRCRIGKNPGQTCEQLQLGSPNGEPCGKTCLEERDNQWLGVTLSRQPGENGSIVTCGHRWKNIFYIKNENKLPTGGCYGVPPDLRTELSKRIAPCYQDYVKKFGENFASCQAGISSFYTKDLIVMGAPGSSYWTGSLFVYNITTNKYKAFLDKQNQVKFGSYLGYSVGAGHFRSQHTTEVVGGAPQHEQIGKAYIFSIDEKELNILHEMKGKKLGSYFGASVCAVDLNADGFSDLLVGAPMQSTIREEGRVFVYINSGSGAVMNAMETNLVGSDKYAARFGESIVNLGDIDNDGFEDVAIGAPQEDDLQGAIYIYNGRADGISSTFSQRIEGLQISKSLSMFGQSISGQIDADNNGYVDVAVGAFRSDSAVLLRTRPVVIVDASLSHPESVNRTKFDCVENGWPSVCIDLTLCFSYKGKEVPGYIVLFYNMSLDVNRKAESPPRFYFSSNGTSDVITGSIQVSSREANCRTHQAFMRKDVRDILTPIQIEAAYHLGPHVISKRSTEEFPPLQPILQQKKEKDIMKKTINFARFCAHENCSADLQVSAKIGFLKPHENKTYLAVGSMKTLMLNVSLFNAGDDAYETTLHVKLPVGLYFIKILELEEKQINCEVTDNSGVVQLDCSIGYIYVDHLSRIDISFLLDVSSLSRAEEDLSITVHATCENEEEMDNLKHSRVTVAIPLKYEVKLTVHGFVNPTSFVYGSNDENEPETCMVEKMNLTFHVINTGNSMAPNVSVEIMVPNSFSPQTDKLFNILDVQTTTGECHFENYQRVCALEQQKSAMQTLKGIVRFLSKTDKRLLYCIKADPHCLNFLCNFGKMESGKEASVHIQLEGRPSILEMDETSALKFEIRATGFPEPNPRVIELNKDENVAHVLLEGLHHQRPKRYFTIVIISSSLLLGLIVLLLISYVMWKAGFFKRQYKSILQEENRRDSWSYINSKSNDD
* marks the source's active call; other numbers are inactive results.

Cc1ccc(-n2nnc(-c3nccs3)n2)cc1 was read as UPR XBP1 act -7.1, CHOP inh 77.5*, Beta2AR agonist -11.3, CHOP UPR activ -8.9 and VLA-4 inh 4.9.
`CCOc1cc(/C=N/O)ccc1OCc1ccc([N+](=O)[O-])cc1` gave UPR XBP1 act 4.4, CHOP inh 4.9, Beta2AR agonist 8.2, CHOP UPR activ 5.0 and VLA-4 inh 10.8.
For COc1cc(/C=C2\SC(c3ccc(C)cc3)=NC2=O)ccc1O the results were UPR XBP1 act -3.0, CHOP inh 86.2*, Beta2AR agonist 3.9, CHOP UPR activ -6.0 and VLA-4 inh -34.9.
COC(=O)Cc1ccc(NC(=O)c2ccc(C(C)(C)C)cc2)cc1 was read as UPR XBP1 act -3.2, CHOP inh 72.2*, Beta2AR agonist 11.1, CHOP UPR activ -3.8 and VLA-4 inh 17.0.
`CCc1ccc(NC(=S)N2CCN(c3cccc(OC)c3)CC2)cc1` gave UPR XBP1 act -2.4, CHOP inh 72.4*, Beta2AR agonist 3.6, CHOP UPR activ -0.3 and VLA-4 inh 26.9.
`Cc1ccc2c(c1)NC(=O)C(CC(=O)NCCCN1CCN(c3cc(Cl)ccc3C)CC1)O2` (centres undefined) gave UPR XBP1 act -3.0, CHOP inh 78.7*, Beta2AR agonist 21.8, CHOP UPR activ 0.8 and VLA-4 inh -4.7.
For COc1cc(OC)cc(-c2nnc(SCc3ccc(C(=O)O)cc3)o2)c1 the results were UPR XBP1 act -5.1, Beta2AR agonist 7.4, CHOP UPR activ 1.3 and VLA-4 inh 4.3.
For COc1ccc2c(c1)-c1c(sn(-c3ccccc3)c1=S)C(C)(C)N2 the results were UPR XBP1 act 2.2, CHOP inh 70.0*, Beta2AR agonist 8.2, CHOP UPR activ 0.5 and VLA-4 inh 13.4.
`Cc1ccc(OCCN2CCN(c3ncnc4sc(C)c(C)c34)CC2)cc1` gave UPR XBP1 act -2.6, CHOP inh 72.2*, Beta2AR agonist -12.7, CHOP UPR activ 3.2 and VLA-4 inh -4.2.
For O=C1Nc2ccc(S(=O)(=O)N3CCCC3)c3cccc1c23 the results were UPR XBP1 act -1.1, CHOP inh 5.5, Beta2AR agonist -5.5, CHOP UPR activ -1.8 and VLA-4 inh 4.0.
Screening Cc1ccc(SCc2cc(=O)[nH]c(N3CCN(Cc4ccc5c(c4)OCO5)CC3)n2)cc1 returned UPR XBP1 act -3.9, CHOP inh 75.2*, Beta2AR agonist 6.6, CHOP UPR activ -0.2 and VLA-4 inh -4.7.
`O=C(c1c(F)c(F)c(F)c(F)c1F)N1CCN(c2cccc(C(F)(F)F)c2)CC1` gave UPR XBP1 act 1.4, CHOP inh 81.9*, Beta2AR agonist -0.8, CHOP UPR activ -0.3 and VLA-4 inh -0.2.
For Cc1cc(NC(=O)c2ccc3nc(-c4ccccc4)c(-c4ccccc4)nc3c2)no1 the results were UPR XBP1 act 13.3, CHOP inh 78.4*, Beta2AR agonist 2.6, CHOP UPR activ 7.8 and VLA-4 inh -2.7.
`O=C(CCCn1c(=O)c2ccccc2n(CC(=O)NCc2ccco2)c1=O)NCc1ccco1` gave UPR XBP1 act -0.3, CHOP inh 72.8*, Beta2AR agonist 3.4, CHOP UPR activ -1.3 and VLA-4 inh -12.8.
O=C(CCNS(=O)(=O)c1cccc2nonc12)NCCc1ccc(Cl)cc1 was read as UPR XBP1 act 0.7, CHOP inh 75.9*, Beta2AR agonist -9.7, CHOP UPR activ -1.2 and VLA-4 inh 22.5.
Screening COc1ccccc1-c1sc2cc3c(cc2c1-c1ccc(O)cc1)OCO3 returned UPR XBP1 act 5.3, Beta2AR agonist 6.8, CHOP UPR activ 0.7 and VLA-4 inh 18.8.
`CCNC(=O)c1cc2c(=O)n3cccc(C)c3nc2n(Cc2ccc(C)cc2)c1=N` gave UPR XBP1 act 0.7, CHOP inh 2.6, Beta2AR agonist 50.8*, CHOP UPR activ -0.1 and VLA-4 inh 3.4.
Cc1cc(Cl)ccc1OCC(=O)NCCOc1nc(N2CCCCC2)nc(N2CCOCC2)n1 was read as UPR XBP1 act -1.7, CHOP inh 89.2*, Beta2AR agonist -4.7, CHOP UPR activ -0.5 and VLA-4 inh -0.1.
`O=C(CCCc1nc2ccccc2s1)NCc1ccc(F)cc1` gave UPR XBP1 act -2.5, CHOP inh -2.3, Beta2AR agonist 5.0, CHOP UPR activ -0.8 and VLA-4 inh 2.4.
`Clc1ccc(-c2noc(CSc3nnc(Cc4cccs4)n3-c3ccccc3)n2)cc1` gave UPR XBP1 act -2.2, CHOP inh 81.0*, Beta2AR agonist 5.1, CHOP UPR activ 0.4 and VLA-4 inh -0.8.
`O=C(Nc1c(C(=O)N2CCOCC2)cnn1-c1ccccc1)c1ccc(F)cc1` gave UPR XBP1 act -0.3, Beta2AR agonist 0.6, CHOP UPR activ 0.4 and VLA-4 inh -12.1.
`CCOc1ccccc1Nc1nc(-c2sc(NC(=O)c3ccccc3)nc2C)cs1` gave UPR XBP1 act 0.1, CHOP inh 32.1, CHOP UPR activ -1.0 and VLA-4 inh 22.5.
For Cc1ccc(S(=O)(=O)Nc2cccc(C(=O)NCCCN3CCOCC3)c2)cc1F the results were UPR XBP1 act -3.0, Beta2AR agonist 0.6, CHOP UPR activ -0.9 and VLA-4 inh 6.1.
For COc1cc2c(cc1NC(=S)Nc1cccc(C(F)(F)F)c1)oc1ccccc12 the results were UPR XBP1 act 0.1, CHOP inh 70.6*, Beta2AR agonist 5.2, CHOP UPR activ 1.1 and VLA-4 inh 3.3.
For C=CCOc1ccc(C(=O)/C=C2/C(=O)Nc3ccccc32)cc1 the results were UPR XBP1 act 5.2, Beta2AR agonist -1.3, CHOP UPR activ 18.5 and VLA-4 inh 39.4.
Screening O=C(N/N=C/c1cccnc1)c1cccc(Br)c1 returned UPR XBP1 act -2.3, Beta2AR agonist 0.5, CHOP UPR activ 0.4 and VLA-4 inh 15.2.
`COCCN(C(=O)CCC(=O)Nc1ccccn1)C(C(=O)NC(C)C)c1ccc(C)cc1` (centres undefined) gave UPR XBP1 act 9.1, Beta2AR agonist 0.9, CHOP UPR activ 1.6 and VLA-4 inh -6.8.
`COc1ccc(CCNc2oc(COc3ccccc3F)nc2C#N)cc1` gave UPR XBP1 act 0.6, CHOP inh 86.6*, Beta2AR agonist 4.1, CHOP UPR activ -0.2 and VLA-4 inh 22.1.
`COc1cc(/C=N/O)ccc1OCc1ccc(Cl)cc1` gave UPR XBP1 act -2.4, CHOP inh 39.2, CHOP UPR activ 2.4 and VLA-4 inh 5.8.
`Cc1cccc(NC(=O)c2cc3n(n2)C(C(F)(F)F)CC(c2ccc4c(c2)OCO4)N3)c1` (centres undefined) gave UPR XBP1 act -2.7, CHOP inh 71.0*, Beta2AR agonist 0.4, CHOP UPR activ 1.5 and VLA-4 inh 5.0.
`CCCn1nnc(NC(=O)/C=C/c2ccccc2)n1` gave UPR XBP1 act 2.8, CHOP inh 3.7, Beta2AR agonist 5.1, CHOP UPR activ 1.4 and VLA-4 inh 11.4.
